High-throughput results (PubChem BioAssay)
In the library only some 1.9% were active in any assay of this set; here they are far more common.
Tb hexokinase = T. brucei hexokinase 1 inhibition; inhibition, % at 10 µM; 0.11% of 220,000 active; recombinant TbHK1, G6PDH-coupled NADH A340;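 active = inhibition of 50% or more in the single-dose primary screen; inactive = inhibition below 50%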
Hck-Nef inh = human Hck-Nef kinase inhibition | P08631 | Recombinant Hck-YEEI plus Nef, Z-Lyte FRET kinase assay | inhibition, % at 20 µM | 0.68% of 220,000 active | AID 463187;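 active = Hck-Nef kinase inhibition above about 50%, limit read from the data; inactive = inhibition below that limit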;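 also: 0% = DMSO with Hck plus Nef and 100% = Hck alone without Nef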
RanGTP-Impb inh = inhibitors of RanGTP-importin-beta interaction, primary screen, biochemical, FRET, CFP-Ran, YFP-importin-beta, homogeneous | inhibition, % (test concentration not listed) | 1.1% of 300,000 active | AID 2216 | cell-free CFP-Ran/YFP-importin-beta FRET ratio;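 active = more than half of the replicate wells show a fall in the fluorescence ratio signal beyond about 16%, limit read from the data, passing the limit was not always enough; inconclusive = exactly half of the replicate wells pass the set limit; inactive = fewer than half of replicates pass the limit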;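 also: 0% = DMSO wells and 100% = Ran loaded with GDP instead of GTP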
Runt-CBFb FRET = Runt domain-CBFb interaction inhibition. Q01196+Q13951. Cerulean-Runt/Venus-CBFb FRET ratio 530/480, 1 h. inhibition, % at 20 µM. 0.46% of 220,000 active. AID 1496;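 active = inhibition over about 50% at 20 µM in the single-dose screen, limit read from the data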;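 also: 0% = DMSO wells and 100% = excess unlabeled CBFb competitor control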
Target sequence (Q01196 whole entry, looked up, the tested form may be a part): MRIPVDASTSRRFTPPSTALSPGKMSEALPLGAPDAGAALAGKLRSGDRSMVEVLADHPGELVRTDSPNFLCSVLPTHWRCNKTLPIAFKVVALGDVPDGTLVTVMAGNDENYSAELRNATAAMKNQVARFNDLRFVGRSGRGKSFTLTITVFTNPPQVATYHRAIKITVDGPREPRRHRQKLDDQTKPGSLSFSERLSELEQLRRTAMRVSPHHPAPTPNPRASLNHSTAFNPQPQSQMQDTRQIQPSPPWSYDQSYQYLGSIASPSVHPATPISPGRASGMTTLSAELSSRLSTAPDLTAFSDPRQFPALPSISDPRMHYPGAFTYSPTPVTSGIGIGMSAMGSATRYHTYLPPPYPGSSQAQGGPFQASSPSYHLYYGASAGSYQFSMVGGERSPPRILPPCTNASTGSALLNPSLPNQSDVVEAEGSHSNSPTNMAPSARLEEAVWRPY
Target sequence (Q13951 whole entry, looked up, the tested form may be a part): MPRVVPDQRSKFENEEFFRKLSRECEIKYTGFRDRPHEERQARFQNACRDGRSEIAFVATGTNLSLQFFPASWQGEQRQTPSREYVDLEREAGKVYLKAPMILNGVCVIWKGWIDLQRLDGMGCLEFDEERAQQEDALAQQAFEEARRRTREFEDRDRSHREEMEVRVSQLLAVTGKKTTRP
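Reagent – Venus-CBFb binding partner, 100 nM · Assay system – Cerulean-tagged RUNX1 Runt domain (FRET donor) fusion protein · Input – 100 nM per protein · Incubation – two 1 h room-temperature incubations shielded from light · Measured by – FRET fluorescence · Medium – Tris buffer pH 7.5 with salts and BSA · Benchmarks – unlabeled CBFb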
Runt-SMMHC FRET = blocks binding of human RUNX1 Runt domain to CBFb-SMMHC; Q01196+Q13951; Cerulean-Runt/Venus-CBFb-SMMHC FRET ratio 530/480, 1 h; inhibition, % at 20 µM; 0.74% of 220,000 active; AID 1434;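 active = mean inhibition across duplicate retests at 20 µM reaching about 50%, limit read from the data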;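 also: 0% = DMSO wells and 100% = wells with excess untagged CBFb-SMMHC; inhibitors lower the FRET ratio by blocking Runt binding to CBFb-SMMHC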
Active calls of the source: *.

`c1ccc(Cn2c(-c3cccs3)nc3nc4ccccc4nc32)cc1` gave Tb hexokinase -3.1, Hck-Nef inh 1.2, RanGTP-Impb inh inconclusive, Runt-CBFb FRET 23.1 and Runt-SMMHC FRET 65.0*.
For O=C1c2cccnc2C(Nc2ccc(F)c(Cl)c2)N1Cc1cccs1 (stereo not drawn) the results were Tb hexokinase 8.3, Hck-Nef inh 25.2, RanGTP-Impb inh inconclusive, Runt-CBFb FRET 0.8 and Runt-SMMHC FRET -3.9.
CCOC(=O)C1=C(CSc2nc3c(cc2C#N)CN(C)CC3)OC(N)=C(C#N)C1c1ccc(Cl)cc1 (stereo not drawn) was read as Tb hexokinase -13.8, Hck-Nef inh 3.8, RanGTP-Impb inh 26.9*, Runt-CBFb FRET 23.4 and Runt-SMMHC FRET 58.6*.
`COc1cc(C2C=C(c3cccs3)Nc3ncnn32)cc(OC)c1OC` (stereo not drawn) gave Tb hexokinase -20.1, Hck-Nef inh 4.9, Runt-CBFb FRET 20.3 and Runt-SMMHC FRET 92.8*.
Screening CC(C)N1CCc2c(sc(NC(=O)Cc3ccccc3)c2C(N)=O)C1 returned RanGTP-Impb inh 139.8*.
CCCCN1C2=C(C(=O)CC(C)(C)C2)C(c2ccccc2)C2=C1c1ccccc1C2=O (stereo not drawn) was read as Tb hexokinase -1.0, Hck-Nef inh 2.2, RanGTP-Impb inh 4.9, Runt-CBFb FRET -3.1 and Runt-SMMHC FRET -9.1.
For COc1cccc(C(=O)c2c(C)c(CCC#N)n3ccccc23)c1 the results were Tb hexokinase -5.1, Hck-Nef inh 9.4, RanGTP-Impb inh 3.2, Runt-CBFb FRET 3.2 and Runt-SMMHC FRET 1.3.
For CC1(C)CC(=O)C=C(Nc2ccc(O)c(C(=O)O)c2)C1 the results were RanGTP-Impb inh -2.6.
`N=c1c(C(=O)NCc2ccc(F)cc2)cc2c(=O)n3ccccc3nc2n1CC1CCCO1` (stereo not drawn) gave Tb hexokinase -3.9, Hck-Nef inh 145.4*, RanGTP-Impb inh 198.5*, Runt-CBFb FRET 10.4 and Runt-SMMHC FRET 60.4*.
`CC1(C)CC(=O)C=C(Nc2ccc(C(=O)O)cc2)C1` gave Tb hexokinase -52.9, Hck-Nef inh -0.4, RanGTP-Impb inh 29.0*, Runt-CBFb FRET 1.6 and Runt-SMMHC FRET 0.4.
Screening CCS(=O)(=O)N1CCC2(CC1)OCCN2S(=O)(=O)c1ccc(C)cc1 returned RanGTP-Impb inh -2.4.
Cc1cc(/C=N/NC(=O)Cn2c3ccccc3c(=O)c3ccccc32)c(C)n1-c1ccc(Cl)cc1 was read as Tb hexokinase -6.0, Hck-Nef inh 34.8 and Runt-CBFb FRET 101.2*.
Screening CC(=O)c1c(N2CCN(C)CC2)nc(=S)n(Cc2ccccc2)c1C returned Tb hexokinase -10.6, Hck-Nef inh 5.9, RanGTP-Impb inh inconclusive, Runt-CBFb FRET 62.5* and Runt-SMMHC FRET 82.9*.
O=C1C(=O)N(CCN2CCOCC2)C(c2ccccn2)/C1=C(/O)c1ccc(F)cc1 (stereo not drawn) was read as Tb hexokinase -38.9, Hck-Nef inh -0.2, RanGTP-Impb inh 19.1*, Runt-CBFb FRET 5.4 and Runt-SMMHC FRET 3.5.
Screening O=C(Cc1ccc(S(=O)(=O)N2CCOCC2)s1)Nc1ccccc1N1CCCC1 returned RanGTP-Impb inh 18.8*.
Screening Cc1nc2ccn(Cc3ccccc3)c(=O)c2cc1C(=O)N1CCN(c2ccc(F)cc2)CC1 returned RanGTP-Impb inh 69.1*.
CCOC(=O)C1(Cc2cccc(OC)c2)CCN(Cc2cnc(C)s2)CC1 was read as Tb hexokinase 3.1, Hck-Nef inh -1.2, RanGTP-Impb inh 45.0*, Runt-CBFb FRET 2.1 and Runt-SMMHC FRET -1.1.
Screening COc1ccc(NC(=O)/C(C#N)=C/c2cccnc2)c(OC)c1 returned RanGTP-Impb inh 1.1.
For CCCCn1c(NC(=O)c2ccccc2)c(C#N)c2nc3ccccc3nc21 the results were Tb hexokinase -19.6, Hck-Nef inh 21.0, Runt-CBFb FRET 5.9 and Runt-SMMHC FRET 25.6.
Cc1ccc2nc(NCC(N)=O)nc(-c3ccccc3)c2c1 was read as Tb hexokinase -19.0, Hck-Nef inh -17.5, RanGTP-Impb inh 19.9*, Runt-CBFb FRET 23.8 and Runt-SMMHC FRET 46.6.
`CCCn1nc(C(=O)Nc2nc3ccccc3[nH]2)c2ccccc2c1=O` gave Tb hexokinase 31.7, Hck-Nef inh -0.8, RanGTP-Impb inh 0.0, Runt-CBFb FRET -5.0 and Runt-SMMHC FRET 2.7.
`COC(=O)C1(Cc2ccccc2)NC(c2ccc(F)cc2)C2C(=O)N(C)C(=O)C21` (stereo not drawn) gave Tb hexokinase 2.8, Hck-Nef inh -12.2, RanGTP-Impb inh 4.3, Runt-CBFb FRET -3.6 and Runt-SMMHC FRET -2.0.
Screening O=C(CCNS(=O)(=O)c1cccc2nsnc12)NCc1ccccc1 returned RanGTP-Impb inh -5.9.
Screening COc1ccccc1NC(=S)N1CCN(c2cccc(C)c2C)CC1 returned RanGTP-Impb inh 5.2.
CCCCNc1cc(NC(C)=O)cc2cc(OC)c(OC)cc12 was read as Tb hexokinase -1.4, Hck-Nef inh 5.9, RanGTP-Impb inh 21.5*, Runt-CBFb FRET 3.9 and Runt-SMMHC FRET -0.3.
Nc1nonc1C(=O)N/N=C/c1ccc(-c2ccc(Cl)c(C(=O)O)c2)o1 was read as Tb hexokinase -43.1, Hck-Nef inh -34.2, RanGTP-Impb inh -0.8, Runt-CBFb FRET 6.0 and Runt-SMMHC FRET 0.1.
CCCC1=C(C(=O)OCC)C(c2cccs2)C(C#N)=C(N)O1 (stereo not drawn) was read as Tb hexokinase -2.0, Hck-Nef inh 0.2, RanGTP-Impb inh 30.0*, Runt-CBFb FRET 5.0 and Runt-SMMHC FRET 5.9.
Screening Cc1ccc(C2/C(=C(/O)c3cnn(-c4ccccc4)c3C)C(=O)C(=O)N2CCCN2CCOCC2)o1 (stereo not drawn) returned Tb hexokinase -12.6, Hck-Nef inh 19.9, RanGTP-Impb inh 4.1, Runt-CBFb FRET 0.5 and Runt-SMMHC FRET -3.5.
For CCCCNC(=O)/C=C1\Sc2ccccc2NC1=O the results were Tb hexokinase 27.5, Hck-Nef inh 5.4, RanGTP-Impb inh 31.8*, Runt-CBFb FRET 1.4 and Runt-SMMHC FRET 2.6.
`CC(=O)Nc1nc2n(n1)C(c1ccccc1)C=C(c1ccccc1)N2` (stereo not drawn) gave Tb hexokinase -18.5, Hck-Nef inh -3.1, RanGTP-Impb inh -8.6, Runt-CBFb FRET -64.5 and Runt-SMMHC FRET 37.9.
`CCn1c(/C=C/c2ccccc2)nc2ccccc21` gave Tb hexokinase -50.0, Hck-Nef inh 1.2, RanGTP-Impb inh 3.5, Runt-CBFb FRET -3.6 and Runt-SMMHC FRET 0.7.
Screening CCN(Cc1ccccc1)c1ccc(/C=N/N=C(N)N)cc1 returned Tb hexokinase -84.4, Hck-Nef inh 12.3, RanGTP-Impb inh 38.3*, Runt-CBFb FRET -3.1 and Runt-SMMHC FRET 6.1.
CN(C)CCN1C(=O)C(=O)/C(=C(/O)c2ccc3c(c2)OCCO3)C1c1ccccn1 (stereo not drawn) was read as Tb hexokinase -31.5, Hck-Nef inh 13.9, RanGTP-Impb inh 24.3*, Runt-CBFb FRET 1.7 and Runt-SMMHC FRET -1.1.
For CCSc1nc(=S)n(Cc2ccccc2)c(C)c1C(C)=O the results were Tb hexokinase -12.3, Hck-Nef inh 5.6, RanGTP-Impb inh 0.9, Runt-CBFb FRET -2.5 and Runt-SMMHC FRET 1.1.
For COc1ccc2o/c(=N\O)c(C(=O)Nc3ccc(C)cc3)cc2c1 the results were Tb hexokinase 2.1, Hck-Nef inh 18.0, RanGTP-Impb inh 3.7, Runt-CBFb FRET 20.9 and Runt-SMMHC FRET 62.6*.
Cc1sc2nc(-c3cccs3)oc(=O)c2c1C was read as RanGTP-Impb inh 32.2*.
For O=c1nc2n(Cc3ccccc3)c3ccccc3cc-2c(=O)[nH]1 the results were Tb hexokinase 2.8, Hck-Nef inh 15.9, RanGTP-Impb inh 89.4*, Runt-CBFb FRET 63.1* and Runt-SMMHC FRET 82.3*.
